Data as given in publication PMC4465239 (Journal of autoimmunity, 2013).
Read-outs that look alike come from different tables or passages of the source. Where no end group is shown, it is not given here. fluorescein = fluorescein label at the C-terminus

B1: IL-2: recombinant mouse IL-2 (protein, UniProt P04351 21-169, looked up)
Interleukin-2: APTSSSTSSSTAEAQQQQQQQQQQQQHLEQLLMDLQELLSRMENYRNLKLPRMLTFKFYLPKQATELKDLQCLEDELGPLRHVLDLTQSKSFQLEDAENFISNIRVTVVKLKGSDNTFECQFDDESATVVDFLRRWIAFCQSIISTSPQ
B2: YPDV MHC variant peptide … (peptide)
peptide: AHYPIPADMDV-fluorescein
B3: BDC-2.5 mimotope peptide … (peptide)
peptide: AHHPIWARMDA-fluorescein

How the values were obtained:
[1] = tested on: I-A^g7; test: Half life of peptide:MHC interaction; format: binding, mouse; details: HPSEC, 37°C
How it was run: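 I-Ag7 monomer (1 µM) was loaded with 10 µM C-terminally fluoresceinated peptide for 24–72h at 37°C in 100mM citrate phosphate pH 5, 0.2% NP-40, 0.02% azide, 10mM EDTA and protease inhibitors. Free peptide was removed on a BSA-blocked G-50 spin column, and 2mM unlabelled competitor peptide was added. Samples dissociated at 37°C, were resolved by size-exclusion HPLC with fluorescence detection, and t½ = ln2/decay slope.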

[2] = tested on: BDC-2.5 T cells; format: cell-based, mouse
How it was run: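 BDC-2.5 splenocytes were primed 14 d with 1µM mimotope, Ficoll-purified, then restimulated 14 d with irradiated (3000 rad) syngeneic splenocytes plus 1µM mimotope or 10µM variant. They were then challenged with graded mimotope and irradiated splenocytes at 37°C. After 48h, 0.4µCi/well [3H]thymidine was added and incorporation counted 18h later. Four independent experiments in duplicate; mean ± SEM; Student's t test.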

[3] = tested on: BDC-2.5 T cells; test: Proliferation of anergized cells with or without exogenous IL-2; format: cell-based, mouse; details: for proliferation on mimotope rechallenge with IL-2: with 3.5ng/well recombinant IL-2, mimotope+IL-2 vs. variant+IL-2 p=0.001; for proliferation on mimotope rechallenge without IL-2: without exogenous IL-2, mimotope vs. variant p=0.05
How it was run: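 Anergy was induced as follows: 14 d with 1µM mimotope, then 14 d with 1µM mimotope or 10µM variant plus irradiated APC. Cells were rechallenged with irradiated syngeneic splenocytes and graded mimotope, with or without 3.5ng/well recombinant mouse IL-2, for 48h at 37°C. [3H]thymidine (0.4µCi/well) was added for a further 18h. Stimulation index = stimulated CPM/unstimulated CPM. One-way ANOVA with Bonferroni post test.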

[4] = target: I-A^g7 monomer (class II MHC of the NOD mouse) (mouse (NOD)); test: SEC

Molecule | stability of complex with I-A^g7 [1] | proliferation on mimotope rechallenge with IL-2 [3] | proliferation on mimotope rechallenge without IL-2 [3] | half life of the peptide:MHC complex [4] [h] | also measured
AHYPIPADMDV [YPDV] | much less stable complex | did not exhibit proliferation above background | little proliferation above background |  | induction of anergy [2]: sufficient to induce an anergic phenotype; induction of anergy ([2]; listed as MHC variant peptide): can induce anergy in BDC-2.5 T cells
AHHPIWARMDA [mimotope, reference compound] | extremely stable complex | maintained a normal dose response to agonist stimulation | typical proliferation profile |  | background proliferation with IL-2, no peptide rechallenge ([3]; cells not stimulated with peptide, plus 3.5ng/well recombinant IL-2): increased background proliferation
B1 |  |  |  |  | rescue of proliferation of anergized T cells by IL-2 ([3]; exogenous recombinant IL-2, 3.5ng/well): does not rescue proliferation of anergized T cells
B2 |  |  |  | 4 | 
B3 |  |  |  | > 36 | 
